Reference: ChEMBL document CHEMBL5303300, “EUbOPEN Chemogenomics Library - Multiplex” (2023)
Values joined by “and” are separate entries in the source; they are usually repeats but may differ in a detail not shown here. Identical values can stand only once.

Tested on: U2OS
Test: Multiplex assay against U2OS
Type: toxicity, cell-based
Details: human, number of replicates 2
Method in brief: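 Values for tubulin, mitochondrial-mass and membrane-permeability phenotypes are per cents of cells with healthy nuclei. These cells were identified by CellPathfinder machine-learning gating of live cells that had been stained at seeding with Hoechst33342, BioTracker Green Microtubule Cytoskeleton Dye, MitoTracker Red and Annexin V Alexa Fluor 680 and imaged on a CQ1 microscope at 37°C and 5% CO2 after compound addition. The gating first set Hoechst high-intensity objects apart from normal cells, then split normal cells into healthy, pyknosed or fragmented nuclei, and pyknosed cells into mitotic or apoptotic.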

[1] = 12 h, 1 µM, compound concentration 1 uM
[2] = 12 h, 10 µM, compound concentration 10 uM
[3] = 24 h, 1 µM, compound concentration 1 uM
[4] = 24 h, 10 µM, compound concentration 10 uM
[5] = 48 h, 1 µM, compound concentration 1 uM
[6] = 48 h, 10 µM, compound concentration 10 uM

CCc1cnn2c(NCc3ccc[n+]([O-])c3)cc(N3CCCCC3CCO)nc12 (centres undefined) was tested, and the “Population Apoptotic (%)” value [1] was 58% and 91%, the “Population Healthy Nuclei (%)” value [1] was 22% and 40% and the “Population Hoechst High Intensity Objects (%)” value [1] was 0%. The “Population Membrane Permeable-Phenotype (%)” value [1] was 25% and 12%, the “Population Mitochondria Different-Phenotype (%)” value [1] was 12% and 2% and the “Population Normal (%)” value [1] was 100%. For the same compound, the “Population Pyknosed Nuclei (%)” value [1] was 34% and 49%, the “Population Tubulin-Different-Phenotype (%)” value [1] was 75% and 86% and the “Population Apoptotic (%)” value [2] was 78% and 66%. The “Population Fragmented Nuclei (%)” value [2] was 17% and 14%, the “Population Healthy Nuclei (%)” value [2] was 40% and 47% and the “Population Hoechst High Intensity Objects (%)” value [2] was 0%. For the same compound, the “Population Mitochondria Different-Phenotype (%)” value [2] was 11% and 0%, the “Population Mitotic Cells (%)” value [2] was 21% and 33% and the “Population Normal (%)” value [2] was 100%. The “Population Pyknosed Nuclei (%)” value [2] was 42% and 38%, the “Population Tubulin-Different-Phenotype (%)” value [2] was 44% and 76% and the “Population Apoptotic (%)” value [3] was 100%. The “Population Healthy Nuclei (%)” value [3] was 20% and 30%, the “Population Hoechst High Intensity Objects (%)” value [3] was 0% and 1% and the “Population Membrane Permeable-Phenotype (%)” value [3] was 20% and 10%. The “Population Mitotic Cells (%)” value [3] was 0%, the “Population Normal (%)” value [3] was 100% and 98% and the “Population Pyknosed Nuclei (%)” value [3] was 32% and 53%. For the same compound, the “Population Tubulin-Different-Phenotype (%)” value [3] was 100% and 82%, the “Population Apoptotic (%)” value [4] was 87% and 82% and the “Population Fragmented Nuclei (%)” value [4] was 14% and 12%. The “Population Healthy Nuclei (%)” value [4] was 34% and 33%, the “Population Hoechst High Intensity Objects (%)” value [4] was 4% and 1% and the “Population Membrane Permeable-Phenotype (%)” value [4] was 6% and 10%. The “Population Mitochondria Different-Phenotype (%)” value [4] was 6% and 8%, the “Population Mitotic Cells (%)” value [4] was 12% and 17% and the “Population Normal (%)” value [4] was 95% and 98%. For the same compound, the “Population Pyknosed Nuclei (%)” value [4] was 51% and 53%, the “Population Tubulin-Different-Phenotype (%)” value [4] was 43% and 63% and the “Population Apoptotic (%)” value [5] was 100% and 97%. The “Population Healthy Nuclei (%)” value [5] was 25% and 16%, the “Population Hoechst High Intensity Objects (%)” value [5] was 0% and 3% and the “Population Membrane Permeable-Phenotype (%)” value [5] was 12% and 31%. For the same compound, the “Population Mitochondria Different-Phenotype (%)” value [5] was 25% and 21%, the “Population Mitotic Cells (%)” value [5] was 0% and 2% and the “Population Normal (%)” value [5] was 100% and 96%. The “Population Pyknosed Nuclei (%)” value [5] was 28% and 74%, the “Population Tubulin-Different-Phenotype (%)” value [5] was 75% and 100% and the “Population Apoptotic (%)” value [6] was 95% and 82%. The “Population Fragmented Nuclei (%)” value [6] was 10% and 19%, the “Population Healthy Nuclei (%)” value [6] was 18% and 11% and the “Population Hoechst High Intensity Objects (%)” value [6] was 1%. The “Population Mitochondria Different-Phenotype (%)” value [6] was 45% and 33%, the “Population Normal (%)” value [6] was 98% and the “Population Pyknosed Nuclei (%)” value [6] was 71% and 68%. For the same compound, the “Population Tubulin-Different-Phenotype (%)” value [6] was 81% and 83%.

In the case of COc1nc2ccc([C@@](O)(c3ccc(Cl)cc3)c3cncn3C)cc2c(Cl)c1Cc1ccc(-n2cccn2)cc1 [JNJ-53721590], the “Population Healthy Nuclei (%)” value [1] is reported as 56% and 85%, the “Population Hoechst High Intensity Objects (%)” value [1] is reported as 0% and the “Population Membrane Permeable-Phenotype (%)” value [1] is reported as 5% and 1%. The “Population Mitochondria Different-Phenotype (%)” value [1] was 0% and 20%, the “Population Normal (%)” value [1] was 100% and the “Population Pyknosed Nuclei (%)” value [1] was 16% and 10%. For the same compound, the “Population Tubulin-Different-Phenotype (%)” value [1] was 23% and 37%, the “Population Apoptotic (%)” value [2] was 74% and 57% and the “Population Fragmented Nuclei (%)” value [2] was 2% and 12%. For the same compound, the “Population Healthy Nuclei (%)” value [2] was 82% and 74%, the “Population Hoechst High Intensity Objects (%)” value [2] was 0% and the “Population Membrane Permeable-Phenotype (%)” value [2] was 29% and 21%. For the same compound, the “Population Mitochondria Different-Phenotype (%)” value [2] was 28% and 56%, the “Population Mitotic Cells (%)” value [2] was 25% and 42% and the “Population Normal (%)” value [2] was 99% and 100%. For the same compound, the “Population Pyknosed Nuclei (%)” value [2] was 14% and 12%, the “Population Tubulin-Different-Phenotype (%)” value [2] was 89% and 97% and the “Population Apoptotic (%)” value [3] was 50% and 62%. The “Population Fragmented Nuclei (%)” value [3] was 20% and 0%, the “Population Healthy Nuclei (%)” value [3] was 45% and 85% and the “Population Hoechst High Intensity Objects (%)” value [3] was 0%. For the same compound, the “Population Membrane Permeable-Phenotype (%)” value [3] was 0% and 1%, the “Population Mitochondria Different-Phenotype (%)” value [3] was 6% and 17% and the “Population Mitotic Cells (%)” value [3] was 50% and 37%. The “Population Normal (%)” value [3] was 100% and 99%, the “Population Pyknosed Nuclei (%)” value [3] was 34% and 13% and the “Population Tubulin-Different-Phenotype (%)” value [3] was 25% and 42%. For the same compound, the “Population Apoptotic (%)” value [4] was 79% and 36%, the “Population Fragmented Nuclei (%)” value [4] was 3% and 12% and the “Population Healthy Nuclei (%)” value [4] was 78% and 64%. For the same compound, the “Population Hoechst High Intensity Objects (%)” value [4] was 0%, the “Population Membrane Permeable-Phenotype (%)” value [4] was 34% and 35% and the “Population Mitochondria Different-Phenotype (%)” value [4] was 43% and 54%. The “Population Normal (%)” value [4] was 99% and 100%, the “Population Pyknosed Nuclei (%)” value [4] was 18% and 22% and the “Population Tubulin-Different-Phenotype (%)” value [4] was 93%. For the same compound, the “Population Apoptotic (%)” value [5] was 70% and 81%, the “Population Healthy Nuclei (%)” value [5] was 86% and 54% and the “Population Hoechst High Intensity Objects (%)” value [5] was 0%. The “Population Mitochondria Different-Phenotype (%)” value [5] was 9% and 13%, the “Population Mitotic Cells (%)” value [5] was 29% and 18% and the “Population Normal (%)” value [5] was 99% and 100%. The “Population Pyknosed Nuclei (%)” value [5] was 10% and 26%, the “Population Apoptotic (%)” value [6] was 64% and 85% and the “Population Healthy Nuclei (%)” value [6] was 47% and 65%. The “Population Hoechst High Intensity Objects (%)” value [6] was 0%, the “Population Membrane Permeable-Phenotype (%)” value [6] was 57% and 47% and the “Population Mitochondria Different-Phenotype (%)” value [6] was 48% and 34%. For the same compound, the “Population Mitotic Cells (%)” value [6] was 35% and 14%, the “Population Normal (%)” value [6] was 100% and 99% and the “Population Pyknosed Nuclei (%)” value [6] was 24% and 26%. For the same compound, the “Population Tubulin-Different-Phenotype (%)” value [6] was 96% and 90%.
